Tests used:
MS2 coat protein [1] = assay: apparent Kd, MS2 coat protein; higher = weaker binding; RNA-MaP array; tryptophan 2.4 mM where present
Procedure, shortened: (§1)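 Stalled E. coli RNA polymerase transcribed the designs on Illumina sequencing-chip clusters. SNAP-549-labelled MS2 coat protein was titrated from 0.7 or 1.5 nM, doubling to 3 µM, without and then with constant ligand, in 100 mM Tris-HCl pH 7.5, 80 mM KCl, 4 mM MgCl2, BSA, DTT, yeast tRNA and Tween-20. Per-cluster binding curves were fitted to green signal normalised to red-channel RNA signal and control-cluster median Fmax. The apparent Kd is the median of the filtered fits.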

MS2 coat protein [2] = assay: apparent Kd, MS2 coat protein; higher = weaker binding; RNA-MaP array; theophylline 2 mM where present
Procedure, shortened: as §1

[3] = designed as: OFF switch for tryptophan, no ligand
[4] = ligand present: tryptophan, designed as: OFF switch for tryptophan
[5] = designed as: ON switch for tryptophan, no ligand
[6] = ligand present: tryptophan, designed as: ON switch for tryptophan
[7] = designed as: ON switch for theophylline, no ligand
[8] = ligand present: theophylline, designed as: ON switch for theophylline
[9] = designed as: OFF switch for theophylline, no ligand
[10] = ligand present: theophylline, designed as: OFF switch for theophylline

Sequence | apparent Kd (MS2 coat protein [2]; [7]) [nM] | apparent Kd (MS2 coat protein [2]; [8]) [nM] | apparent Kd (MS2 coat protein [2]; [9]) [nM] | apparent Kd (MS2 coat protein [2]; [10]) [nM] | other results
AUCUAUAGAGCGGCCGCCACUGAAUACAUGAGGAUCACCCAUGUAAUGUUAAGGUGGUCCUAGCUCAGGACCGGGCUCUAUAGAU |  |  |  |  | apparent Kd (MS2 coat protein [1]; [3]): 36.5 nM; apparent Kd (MS2 coat protein [1]; [4]): 22.2 nM
GCUAGGUCUACGGCCGCCACUAGACGUGGGUAAGACAUGAGGAUCACCCAUGUACUACAGGCGGAUAGGACCGGGUAGACCUAGC |  |  |  |  | apparent Kd (MS2 coat protein [1]; [5]): 114 nM; apparent Kd (MS2 coat protein [1]; [6]): 14.3 nM
ACAUUGCGCUCGGCCGCCACUGGCUUAUGAUUAUAAGCAUUAAUGAACAUGAGGAUCACCCAUGUCAGGACCGGGAGCGAACCAU |  |  |  |  | apparent Kd (MS2 coat protein [1]; [5]): 14 nM; apparent Kd (MS2 coat protein [1]; [6]): 16.6 nM
UCGGUGCUCUACAUGAGGAUCACCCAUGUCCGAGGACCGGUACGGCCGCCACUCGCAAUCAAACAGACGUGGGCCAACUUUGCGU |  |  |  |  | apparent Kd (MS2 coat protein [1]; [3]): 10.3 nM; apparent Kd (MS2 coat protein [1]; [4]): 13.6 nM
AGUCUGGACUCGGCCGCCACUCGUGAUGCUUUGGCACAUGAGGAUCACCCAUGUGGUCGGCCUUAGAGGACCGGGAGUACCAGCU |  |  |  |  | apparent Kd (MS2 coat protein [1]; [5]): 56.4 nM; apparent Kd (MS2 coat protein [1]; [6]): 12.9 nM
CAAAAUUUAACGGCCGCCACUUACUCAUGAGGUAACAACAUGAGGAUCACCCAUGUUUGAGGAUCAAGGACCGGGUUAAAUUUUG |  |  |  |  | apparent Kd (MS2 coat protein [1]; [5]): 30.6 nM; apparent Kd (MS2 coat protein [1]; [6]): 18.2 nM
GGCUGUUGCUCUUUGAAGCGGCAGCGUGAUACCAGAUGUAAGAGCGUCCCUUGGCAGCACGUUUACAUGAGGAUCACCCAUGUCA | 211 | 72.8 |  |  | 
ACGUCACGUUUACUCGUGGUUUCGUUCGAUACCAGUAGCGAGAGUUACCCUUGGCAGCGACAUGAGGAUCACCCAUGUACGAAGA |  |  | 13.1 | 27.2 | 
AACAUGAGGACGGAUACCAGUCACAUGAGGAUCACCCAUGUACAUGAGGAUCACCCAUGUGGCCCUUGGCAGCCGCAUGUGAUCA |  |  | 327 | 473 | 
CAUACUUUAUCCUAUGAGCCUAUUUGUGAUACCAGCAUCUAAAUUUGCCCUUGGCAGCACUUACAUGAGGAUCACCCAUGUUUUA | 26.8 | 40.7 |  |  | 
AAUAACAUGAGGAUCACCCAUGUAAAAGAUACCAGAGUGAUGAUCCUCCCUUGGCAGCUUAACGCUGAUUGGAAACAAUCAGCGA | 147 | 225 |  |  | 
GCACCAGGUACGGAUACCAGCUGCCACAGUUACAUGAGGAUCACCCAUGUGAUAAAGUGUAGCCCUUGGCAGCUGUACCUGGUGC | 114 | 14.3 |  |  | 
GAAACGUAGGUGGAGCGGUGAAAUGGCGAUACCAGCGUGGAAACACGCCCUUGGCAGCGUUAGAACAUGAGGAUCACCCAUGUUU |  |  | 25.2 | 112 | 
AUCCUCAAGAAUGAUACCAGACCAAACAUGAGGAUCACCCAUGUAUCAGGCAAUUGUUACGUCCCUUGGCAGCAUGUAAGCCGAC | 54.9 | 60.2 |  |  | 
AGCGACAUGCGUGAUACCAGCUACAUGAGGAUCACCCAUGUACGUCAGAAAUGACUGUGUAGCCCUUGGCAGCAUAAUGCAUGUC |  |  | 40.9 | 70.5 | 
AACCGAGGCUAUCCUCUCCGACUAUGUGAUACCAGAAUAAUUUUAUUCCCUUGGCAGCAUGACAUGAGGAUCACCCAUGUCUCUU | 15.8 | 20.7 |  |  | 
UGACGAUACCUGGAUACCAGCGACAUGAGGAUCACCCAUGUAUGAGGAUCAGCCAUGUUAUGCCCUUGGCAGCCACGAAAGUCUU |  |  | 45.7 | 171 | 
UCACAUGAGGAUCACCCAUGUACAGGCGAUACCAGCCGUACAUUGGGCCCUUGGCAGCGCACCGAGACCUUUUAAAGCACUUCGG | 35.1 | 121 |  |  | 
UCCUCCUCCGCAAGGAGGAGGAGUUGCGAUACCAGCACGGUAACGUGCCCUUGGCAGCGCACAUGAGGAUCACCCAUGUCAUGUU |  |  | 17.6 | 22.3 | 
AUAUGAUCAUACGAUACCAGAAAUGGUAUUCCUUUAUUUCUUACAUGAGGAUCACCCAUGUUCCCUUGGCAGCGUAUGAUCAUAU |  |  | 363 | 123 | 
UAAAACAUGAGGAUCACCCAUGUAAUUGAUACCAGAGUGAUGAUCCUCCCUUGGCAGCAAAACGCUGAUUGAUUACAAUCAGCGA | 54.3 | 207 |  |  | 
ACUAACUAUAGUGAUACCAGACGUACAUGAGGAUCACCCAUGUUACAUUCUUGGUUAAAAGUCCCUUGGCAGCACGAUAAGUUCG |  |  | 9.74 | 9.5 | 
GAGCUGAUGUAGGGUGGAUAUCCUUGAGAUACCAGUACAGAAAUGUACCCUUGGCAGCUCUUCCUUACAUGAGGAUCACCCAUGU |  |  | 18.7 | 23.1 | 
UCAUAUUAGUGAGAUGUAAGGUAUCAUGAUACCAGUAGAUAAUUAUACCCUUGGCAGCAUAACAUGAGGAUCACCCAUGUACAUG |  |  | 25.6 | 23.3 | 
CAUUAUGUAACUGAUACCAGUGUACUGACAUGAGGAUCACCCAUGUUGGGUUUUGUUGUACACCCUUGGCAGCAGAAUCAUAAUG |  |  | 63.5 |  | 
ACAUGAGGAUCACCCAUGUAAUGGCACGAUACCAGCUGAUCCCGUGGCCCUUGGCAGCGUCCGGUGUGGUCCGCCGGGUUGGAGC | 21 | 39.3 |  |  | 
